Experimental data published in the EternaBench riboswitch data.

Tested on: MS2 coat protein
Assay: apparent Kd, MS2 coat protein; higher = weaker binding; RNA-MaP array; FMN 200 µM where present
Outline: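 Designs were transcribed by stalled E. coli RNA polymerase on Illumina sequencing-chip clusters. They were titrated with SNAP-549-labelled MS2 coat protein from 0.7 or 1.5 nM, doubling to 3 µM, without and then with constant ligand. Buffer: 100 mM Tris-HCl pH 7.5, 80 mM KCl, 4 mM MgCl2, BSA, DTT, yeast tRNA, Tween-20. Green signal was normalised to red-channel RNA signal and control-cluster median Fmax. Apparent Kd is the median of filtered per-cluster binding-curve fits.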

[1] = designed as: ON switch for flavin mononucleotide, no ligand
[2] = ligand present: flavin mononucleotide, designed as: ON switch for flavin mononucleotide
[3] = designed as: OFF switch for flavin mononucleotide, no ligand
[4] = ligand present: flavin mononucleotide, designed as: OFF switch for flavin mononucleotide

| Sequence | apparent Kd [1] [µM] | apparent Kd [2] [µM] | apparent Kd [3] [µM] | apparent Kd [4] [µM] |
| --- | --- | --- | --- | --- |
| AGUGUCAUCGAGAAGGCCUCAACAUGAGGAUCACCCAUGUUGCAAAAUGGGAGGAUAUCGCAAAAACAGCUACGUUUCGUAGCA | 0.0454 | 0.00743 | – | – |
| AGUGUCAUCGAGAAGGCCUCAACAUGAGGAUCACCCAUGUUGCAAAAUGGGAGGAUAUCGCGCGAAAAGCUACGUUUCGUAGCA | 0.0289 | 0.0116 | – | – |
| AGUGUCAUCGAGAAGGCCUUGACAUGAGGAUCACCCAUGUUGUAACAUGGGAGGAUAUCGAUGAUACAGCUACGUUUCGUAGCA | 0.625 | 0.0473 | – | – |
| AGUUAAUAUCGAGGAUAUCUCAUGGAUACAUGAGGAUCACCCAUGUUAAUGGGAGAAGGCGAUAUUAACAGCAUGUUACAUGCA | 0.028 | 0.00738 | – | – |
| AGUUCUUGUGAAGGAUAUACGGCGGGUCGCGCAGUAGAAGGUCACAUGAGGAUCACCCAUGUCGACAUUGUGCAGUAUCGACAA | – | – | 0.0829 | 0.465 |
| AGUUGGCGAGGAUAUACAUGAGGAUCACCCAUGUGAAAUAUAAUAGUGAGGAAGAAAAGUAGAAGGCGCUGACA | – | – | 0.0483 | 0.281 |
| AUAAAACAUGAGGAUCACCCAUGUAAGGAUAUGCGAAAAUAAAAUAAAAUAAAAUAAAGCAGAAGGUACAAAAA | – | – | 0.051 | 0.0596 |
| AUAAAACAUGAGGAUCACCCAUGUCAACAAAGUCGAGGAUAUGGGCAAAUAAAAUAAGAACCAGAAGGCGAAUAAU | 0.398 | 0.0366 | – | – |
| AUAAAACAUGAGGAUCACCCAUGUCAACAAAGUCGAGGAUAUGGGCAAUUAAAAUAAGAACCAGAAGGCGAAUAAU | 0.172 | 0.0398 | – | – |
| AUAAACCAAGGAUAUACAUGAGGAUCACCCAUGUUCCCUUGAACCCAGGGUAUGCAAUGUAGAAGGUGGGAAAC | – | – | 0.02 | 0.0295 |
| AUAAACGCAGGAUAUACAUGAGGAUCACCCAUGUCCGCGCUUGUUGCGGGCACCUGAUGUAGAAGGGCGGGCGC | – | – | 0.214 | 0.184 |
| AUAAGCAUUUAUGUGUGCGUAGCACAGGAUAUGCUCCGCGCACAUGAGGAUCACCCAUGUUCGCAGCAGAAGGGUGCAUGCGUU | 0.33 | 0.0615 | – | – |
| AUAAUGAGAGGAUAUACAUGAGGAUCACCCAUGUAAUUAACACGGCGAGCUCCAAUACGUAGAAGGCUCAUUUA | – | – | 0.0492 | 0.035 |
| AUAAUGUAAGGAUAUCAGUCGACUAGCCUCGGCUAGUCGACUGAGAAGGUACAUGAGGAUCACCCAUGUGGUUC | – | – | 1.13 | 0.484 |
| AUAAUUUUAUAAUUCUUUUUAUUCAGAAGGCAUAACAUGAGGAUCACCCAUGUAAAUUAAUGUUAUGAGGAUAUGAUUUGGUUA | – | – | 0.0225 | 0.118 |
| AUACAUGAGGAUCACCCAUGUGGAUCACCCAUGUAAGAUGGUAGAAGGAUGUUAUUAUUAUUUUCAUAGGAUAUACUAUUUAGU | – | – | 0.328 | 0.408 |
| AUACAUGAGGAUCACCCAUGUUACUGGGUCUAAAUAGAACGUAGAAGGAUGUAUUUACACAUAACAUAGGAUAUACUAUAUAGU | – | – | 0.153 | 0.0728 |
| AUACAUGAGGAUCACCCAUGUUACUGGGUCUAUAUAGAACGUAGAAGGAUGAUAUUAUAAAUAUCAUAGGAUAUACUAUAUUGU | – | – | 0.0327 | 0.032 |
| AUACAUGAGGAUCACCCAUGUUACUGGGUCUAUAUAGAACGUAGAAGGAUGUUUAUACACAUAACAUAGGAUAUACAAUAUUGU | – | – | – | 0.0309 |
| AUACCACGAGGAUAUCGUCUAUUUCACAUGAGGAUCACCCAUGUUAUCUUUGUUUUGUUUCGAGAAGGCGUGUUUU | – | – | 0.0309 | 0.0209 |
| AUACCUUAUGAGAAGGCGGUCAUGAAACAUGAUCGAGGAUAUCAUGUAAACAUGAGGAUCACCCAUGUAUGGGUAUUAUGGUAG | 0.0617 | 0.0123 | – | – |
| AUACGCUGAGGAUAUACCAAAACAACAACCUCGUGUAUAAUACAUGAGGAUCACCCAUGUAGAAGGCAGUAAAC | – | – | 0.0586 | 0.116 |
| AUACUCAUGUAAGGAUAUGCAGCCGAAACGGCUGCAGAAGGUACUAUAAUACAUGAGGAUCACCCAUGUCGAAAUAAAAUAGUU | 0.201 | 0.0479 | – | – |
| AUACUCAUGUAAGGAUAUGCAGCCGUUUCGGCUGCAGAAGGUACUAUAAUACAUGAGGAUCACCCAUGUCUCUCGCCUUGCGAG | 0.71 | 0.0897 | – | – |
| AUAGCAACAUGAGGAUCACCCAUGUAGGAUAUCGCUAUUGUAAUCAUGAAACAUGAUUACAAUAGCGAGAAGGACAUAUGCUAU | – | – | 0.00651 | 0.00975 |
| AUAGGAUUGCGAGGAUAUUAGCGCGGGCCUUCAGACUUACGAAAUGACAUGAGGAUCACCCAUGUUAAGAAGGCGCAUCAAAUG | – | – | 0.00658 | 0.0583 |
| AUAUACGUUGAGGAUAUGCGAAUAAGUAUAGUUGCAGAAGGCGACACAUGAGGAUCACCCAUGUUCAUGGACAC | – | – | 0.0282 | 0.0446 |
| AUAUAGAUGGUCAGGAUAUGCUAGUGGUAACAGUAGCAGAAGGGACAUGAGGAUCACCCAUGUAGAUACUGCUC | – | – | 0.018 | 0.0322 |

| Sequence | apparent Kd [1] [µM] | apparent Kd [2] [µM] | apparent Kd [3] [µM] | apparent Kd [4] [µM] |
| --- | --- | --- | --- | --- |
| AUAUAUAUAUCAGGAUAUGGACAGGCCUGUUCGUAUUAAGACAGUAACAUGAGGAUCACCCAUGUCCAGAAGGGAUAUAUAUAU | – | – | 0.0839 | 0.05 |
| AUAUCUCUGUAAGGAUAUAGAUGGUGUACGCCUCCGACAUGAGGAUCACCCAUGUUAUAUUUUGUCUAGAAGGUACAGUGUCGG | 0.389 | 0.222 | – | – |
| AUAUCUUACCAAGGAUAUUUAAGAUUUGUGUAGACAUGAGGAUCACCCAUGUGGCCUUAGUCACGGGAGAAGGUGGUUUGAUAU | 0.878 | 0.493 | – | – |
| AUAUUAAGUGUGAGGAUAUGCUGGUCCUUGGAUCAGCAGAAGGCACAUGAGGAUCACCCAUGUAAUAUAUUUAU | – | – | 0.0904 | 0.349 |
| AUCAAUCGUGUAGGAUAUGCGUGGCGAAGCUAUGCAGAAGGACAUGAGGAUCACCCAUGUCUUUCUGUCUGUGUACAGACAGGA | – | – | 0.0204 | 0.0715 |
| AUCAGCGCGUCAGGAUAUACGUCACUGCGUCAGCAGUGUGGUAAGAUCACAUGAGGAUCACCCAUGUAGAAGGGACGAGCUGAU | – | – | 0.0128 | 0.307 |
| AUCAGCUCGUCAGGAUAUACGUCACUGCGUCACCAGUGUGGUAAGAUCACAUGAGGAUCACCCAUGUAGAAGGGACGAGCUGAU | – | – | 0.0154 | 0.287 |
| AUCAGCUCGUCAGGAUAUACGUCACUGCGUCAGCAGCGUGGUAAGAUCACAUGAGGAUCACCCAUGUAGAAGGGACGAGCUGAU | – | – | 0.0257 | 0.336 |
| AUCAGCUCGUCAGGAUAUACGUCACUGCGUCAGCAGGGUGGUAAGAUCACAUGAGGAUCACCCAUGUAGAAGGGACGAGCUGAU | – | – | 0.023 | 0.404 |
| AUCAGCUCGUCAGGAUAUACGUCACUGCGUCAGCAGUGUAAUAAAAUAACAUGAGGAUCACCCAUGUAGAAGGGACGAGCUGAU | – | – | 0.00636 | 0.00675 |
| AUCAGCUCGUCAGGAUAUACGUCACUGCGUCAGCAGUGUGGUAAGAUCACAUGAGGAUCACCCAUGUAGAAGGGACGAGCUGAG | – | – | 0.0141 | 0.284 |
| AUCAGCUCGUCAGGAUAUACGUCACUGCGUCAGCAGUGUGGUAAGAUCACAUGAGGAUCACCCAUGUAGAAGGGACGAUCUGAU | – | – | 0.0128 | 0.309 |
| AUCAGCUCGUCAGGAUAUACGUCACUGCGUCAGCAGUGUGGUCAGAUCACAUGAGGAUCACCCAUGUAGAAGGGACGAGCUGAU | – | – | 0.0286 | 0.549 |
| AUCAGCUCGUCAGGAUAUACGUCACUGCGUGAGCAGUGUGGUAAGAUCACAUGAGGAUCACCCAUGUAGAAGGGACGAGCUGAU | – | – | 0.0136 | 0.271 |
| AUCAGCUUGACAGGAUAUGCAUGUCAACGAAAGUUGACAAUCUUAAUAACAUGAGGAUCACCCAUGUAGAAGGGUCGAGCUGAU | – | – | 0.0174 | 0.0199 |
| AUCAGUCCGUAGAAGGGUGACAUGAGGAUCACCCAUGUGCCGUGUGCAUUUAUGCCUCCACGGCCACAGGAUAUACGGAGUCGA | 0.089 | 0.0226 | – | – |
| AUCAUCUUAUCAGGAUAUGCGUGUCGACGAAAGUAGACAAUCUUGAUAACAUGAGGAUCACCCAUGUAGAAGGGAUGAGAUGAU | – | – | 0.0466 | 0.0403 |
| AUCAUGAGAGGAUAUACAUGAGGAUCACCCAUGUGGUAAACACCAUGAGCUCAAUUACGUAGAAGGCUCAUUUG | – | – | 0.0264 | 0.0456 |
| AUCAUGUAAGGAUAUCUUACAUGUGACUUCGGUCACUGUUCAGAGAAGGUACAUGAGGAUCACCCAUGUAGAAC | – | – | 0.0187 | 0.0284 |
| AUCAUGUGAGGAUAUGUGAUCAACCUUCUGUAUAGAUGAUUACAGAAGGCACAUGAGGAUCACCCAUGUAGAUC | – | – | 0.0709 | 0.079 |
| AUCAUUCGUGUAGGAUAUGCGUGGCGAAGCUAUGCAGAAGGACAUGAGGAUCACCCAUGUCUUUCUCGAGCUGUAGCUCGAGGA | – | – | 0.0213 | 0.0922 |
| AUCCGCUCGUCAGGAUAUACGUCACUGCGUCAGCAGUGUGGUAAGAUCACAUGAGGAUCACCCAUGUAGAAGGGACGAGCUGAU | – | – | 0.0136 | 0.277 |
| AUCCUACAUGAGGAUCACCCAUGUCAGGAUAUCCAAGAAAUGUGGCCGUAUCGGCCACGGAGAAGGGACGGGUG | – | – | 0.04 | 0.0608 |
| AUCGUGAGUAAGGAUAUCACGCGACCCUUUCGGUGAGAAGGUGCCACAUGAGGAUCACCCAUGUGGGUCGUCGC | – | – | 0.0156 | 0.0159 |
| AUCUCACAUGAGGAUCACCCAUGUUAGGAUAUUGUUUCUUGAUGAUUACAUCAAGCGAUAAGAAGGGACAGACU | – | – | 0.0256 | 0.0274 |
| AUCUGGUCCUUACGCCCACAUGAGGAUCACCCAUGUCAGGCACAGGAUAUCCCGGGAGCUUUGGUGGAGAAGGGUGCCCUUGGG | – | – | 0.0556 | 0.1 |
| AUCUUGUAAGGAUAUCGUGCAAGUUUCAAAAGAGGCUUGUGCGAGAAGGUACAUGAGGAUCACCCAUGUAGGUU | – | – | 0.0262 | 0.0713 |
